Source: PubChem BioAssay
Shown is part of a subset that was picked to be rich in hits.
Biofilm kill mix: clotrimazole potentiators killing C. albicans biofilm, primary screen, 4-compound mixtures; C. albicans biofilm persisters + clotrimazole, fluorescence viability; primary screen in compound mixtures of four per well; inhibition, % at 7.6 µM; 120,000 compounds, 0.02% hits; AID 1242, 2008;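 active means inhibition above 30.3% in the primary screen of four-compound pools, then above 30% when the compound was retested; inconclusive means passed the primary limit but could not be retested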;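 further: compounds exposed to preformed 24 h biofilms for 48 h; 0% = untreated biofilm control and 100% = clotrimazole plus chlorhexidine kill blank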
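Assay system: C. albicans biofilms / Medium: RPMI/MOPS medium, pH 7.0 / Schedule: biofilm formation 24 h, compound exposure 48 h, 37 °C / Measured by: Alamar Blue fluorescence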
ROMK mod: ROMK potassium channel modulators, primary screen, cell-based, thallium flux, MLSMR library; Tet-inducible ROMK, thallium flux fluorescence; actives lie on both sides; ATP-sensitive inward rectifier potassium channel 1 (Homo sapiens), P48048; 130,000 compounds, 2% hits; B-score at 10 µM;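 active means signal ratio slope over the read window, or its plate-corrected B-score, at least 3 SD from the plate mean, either direction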;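 further: B-score of the F/F0 ratio slope over 7 to 12 s after thallium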
Target sequence (P48048 whole entry, looked up): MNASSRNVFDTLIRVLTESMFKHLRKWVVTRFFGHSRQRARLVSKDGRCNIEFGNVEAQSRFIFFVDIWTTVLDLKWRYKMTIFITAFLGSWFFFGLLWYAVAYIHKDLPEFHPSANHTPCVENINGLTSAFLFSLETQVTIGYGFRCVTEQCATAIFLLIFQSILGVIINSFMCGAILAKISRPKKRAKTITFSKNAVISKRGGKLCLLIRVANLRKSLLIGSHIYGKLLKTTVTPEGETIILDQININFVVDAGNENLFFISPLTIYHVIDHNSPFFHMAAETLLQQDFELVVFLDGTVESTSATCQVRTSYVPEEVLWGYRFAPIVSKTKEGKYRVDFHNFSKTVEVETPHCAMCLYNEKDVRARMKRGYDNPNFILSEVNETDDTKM
ROMK hit retest: ROMK channel modulator hit retest, confirmation, cell-based, thallium flux, duplicate, resupplied hits. shares compounds with ROMK mod. 3,000 compounds, 54% hits. fluorescence ratio; hits give low values. normalized thallium flux (F/F0 slope) at 10 µM. AID 1917, 2009;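 active means Flux at 10 µM at least 3 SD below or above vehicle control mean in one or both replicates; inconclusive means no clear call, values can overlap the other calls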
Starred values were filed as active, the others as inactive; ? = inconclusive; . = no result given.

SMILES	Biofilm kill mix	ROMK mod	ROMK hit retest
CC(C)(C)C1CCc2c(sc(NC(=O)C3CC=CCC3C(=O)O)c2C#N)C1 (configuration not stated)	13.8	-3.52*	?
CC1(C)Cc2c(sc3nc(SCC(=O)NCc4ccco4)n(-c4ccccc4)c(=O)c23)CS1	.	1.03	0.0554*
CCCCC(=O)Nc1ccc(C(=O)Nc2ccc(OC)cc2[N+](=O)[O-])cc1	7.4	.	0.0348*
Cc1ccc(/C=C2\Oc3c(ccc(O)c3CN3CCN(C)CC3)C2=O)cc1	25.4	.	.
Cc1ccc(N2CS(=O)(=O)/C(=C/N(C)C)C2=O)cc1	.	.	0.0818
CC(C)C(c1nnnn1Cc1ccc(F)cc1)N1CCN(Cc2ccc3c(c2)OCO3)CC1 (configuration not stated)	.	-2.34*	0.0544*
CC(C)(C)NC(=O)NC(=O)COC(=O)Cc1coc2ccc3ccccc3c12	16.4	-0.172	.
c1ccc2sc(Sc3ncnc4sccc34)nc2c1	15.0	.	0.0781
N#CNc1nc(O)cc(=O)[nH]1	16.0	.	.
CCN(CC)C(=O)CNc1ccc(C(F)(F)F)cc1[N+](=O)[O-]	7.1	0.679	.
CCOC(=O)c1sc2nc3c(SCCC#N)cc(C(=O)c4cc(F)ccc4O)cn3c(=O)c2c1C	13.7	-3.84*	0.0703
COc1ccc(CCNc2oc(COc3ccccc3F)nc2C#N)cc1OC	.	-3.24	.
COc1ccc(N2CCc3c(C)nc4c(OC)cc(OC)cc4c32)c(OC)c1	.	.	0.061*
Nc1nc(-c2c(Cl)cccc2Cl)no1	17.6	.	.
Cc1ccc(C2CC(c3cccs3)=NN2C(=O)CSc2nc3ccccc3o2)cc1 (configuration not stated)	17.3	-0.625	.
CCN(CC)CCC(=O)NN	13.8	-0.313	.
COc1ccccc1N1CCN(C2=Nc3cccc4cccc2c34)CC1	4.6	-0.183	.
O=C(Nc1ccc(S(=O)(=O)Nc2ccc(F)cc2)cc1)c1ccc(CN2CCOCC2)cc1	-7.1	-3.38*	?
O=C(CSc1nnc(-c2ccco2)o1)c1ccc[nH]1	4.3	0.033	.
CCOc1ccc2[nH]c(=O)c(CN(Cc3cccnc3)C(=O)Nc3ccccc3OC)cc2c1	.	-0.814	.
Cc1cc(C(=O)N/N=C2\CC(=O)c3ccccc32)c(C)n1-c1ccccc1	9.6	-0.148	.
CCOc1ccc2nc(NC(=O)Nc3ccccc3)sc2c1	.	-0.584	.
CNc1c([N+](=O)[O-])cnn1-c1cccc(Cl)n1	-2.5	-0.0134	.
COc1cc(NC(C)=O)c2ncccc2c1[N+](=O)[O-]	14.9	-4.72*	0.0465*
O=C(O)CCCCCCC1C(=O)NC(=O)N1CCC(O)C1CCCCC1 (configuration not stated)	23.0	4.02*	?
SMILES	Biofilm kill mix	ROMK mod	ROMK hit retest
CSCCC(NS(=O)(=O)c1ccc(Cl)cc1)C(=O)OCC(=O)c1ccc(F)cc1 (configuration not stated)	3.1	-0.233	.
O=C(COc1ccc(Cl)cc1[N+](=O)[O-])N1CCCCCC1	10.4	-1.79*	?
Cc1cc(C)c2nc(N3CCCC(C(=O)NCCCN4CCOCC4)C3)sc2c1 (configuration not stated)	.	-1.65	.
Cc1cc(Sc2ncnc(N)c2[N+](=O)[O-])ncn1	6.3	-0.967*	0.0779
Fc1ccc(-c2cnn3c(-c4ccncc4)ccnc23)cc1	12.0	0.555	.
CC(=O)Nc1ccc(Cc2ccc3[nH]c(=O)cc(C)c3c2)cc1	6.9	.	.
COc1cc(/C=C2/C(=O)NN(c3cccc(C)c3)C2=O)cc([N+](=O)[O-])c1O	6.8	0.507	.
CCOC(=O)c1oc2nc3c(cc2c1N)CCCC3	9.8	.	.
O=C(CSc1nnc(-c2ccncc2)o1)N1CCc2ccccc2C1	13.5	-0.0658	.
CCCCCc1ccc(OCCCC[n+]2ccc(C)cc2)c(CCCCC)c1	29.3	-5.65*	0.0474*
CCCCOC(=O)C[N+](C)(C)CCOC1CC2CCC1(C)C2(C)C (configuration not stated)	13.1	.	.
CN(Cc1cnn(C)c1)S(=O)(=O)c1cccc([N+](=O)[O-])c1	7.6	-0.104	.
CCCCC(CC)CNC(=O)CCS(=O)(=O)c1cccc2nonc12 (configuration not stated)	.	.	?
Cc1nc(CC(=O)c2ccc(O)c(C)c2O)cs1	27.4	.	.
CCC(=O)Nc1cccc(C(=O)c2ccc(C)c(C)c2)c1	-1.8	0.000277	.
O=C(Nc1nc(-c2ccccn2)cs1)c1cc2ccccc2o1	10.9	1.01	.
COc1cc2c3c(c1)C(C)CC(C)(C)N3C(=O)C2=O (configuration not stated)	11.2	3.37*	0.0951
CCOC(=O)c1oc2nc(CC(C)C)c3c(c2c1N)CCCC3	2.5	.	.
CCO[C@H]1OC(C(=O)Nc2ccccc2)=C[C@@H](C)[C@@H]1CCCO	10.3	.	.
S=c1nccc(-c2ccc(Cl)cc2)[nH]1	9.2	.	.
c1cncc(CSc2nnc(-c3cccnc3)n2Cc2ccco2)c1	.	0.775	.
O=C(N/N=C/c1ccc([N+](=O)[O-])cc1)c1cc(C2CC2)nc2ccccc12	20.9	.	.
COC(=O)c1ccc(CN2CCN(CCc3ccccc3)C(CCO)C2)cc1 (configuration not stated)	4.0	-1.22	.
Cc1cc(NC(=O)CCC(=O)N(CC(=O)NC2CCCC2)c2ccccc2)no1	7.9	0.905	.
Cc1cc(=O)oc2cc(OCCCC[n+]3ccccc3)ccc12	11.9	.	.
SMILES	Biofilm kill mix	ROMK mod	ROMK hit retest
O=C(NCCC(c1ccccc1)c1ccccc1)c1cccs1	3.6	-0.169	.
CCn1ncc([C@@H]2C[C@H]3CN(Cc4cccc(Cl)c4)C(=O)[C@]34CCCN24)c1C	-9.0	-0.361	.
CC/C(=N/Nc1ccc(Cl)cc1)c1cnnc(SC)n1	6.1	0.148	.
CCCCCCOC(=O)C[N+](C)(C)CCOC1CC2CCC1(C)C2(C)C (configuration not stated)	.	.	0.0445*
Brc1cc2c(cc1C1Nc3ccccc3C3C=CCC31)OCO2 (configuration not stated)	10.5	0.00347	.
Cc1ccc(/C=N/n2cnc3sc(C)c(C)c3c2=O)o1	16.0	-0.699	.
CCOC(=O)c1ccccc1NC(=S)N1CCC(C)CC1	2.1	0.173	.
O=C1C=CC(O)(c2cc(=O)c3c(O)cc(O)cc3o2)C=C1	19.8	-3.14	.
CC(=O)C(Cc1ccccc1)NC(=O)CCl (configuration not stated)	12.7	-0.117	.
CN1/C(=C\C=O)C(C)(C)c2ccccc21	16.4	0.435	.
Cc1ccc(S(=O)(=O)Oc2cc(N)c3c(n2)CCC3)cc1	15.2	.	.
CC(=O)NC12CC3CC(C1)CC(C(=O)OCC(=O)Nc1ncc(Cl)cc1Cl)(C3)C2	.	-4.02*	0.0716
CCC(C)OC(=O)C[N+](C)(C)CCOC1CC2CCC1(C)C2(C)C (configuration not stated)	14.7	-1.21	.
COC(=O)/C=C1\C(=O)N(c2nc3ccccc3s2)C(=S)N1c1ccc(F)cc1	.	-2.76*	0.0643*
COCc1n[nH]c(=S)n1-c1ccccc1	.	-0.0371	.
